Data on one compound can be found in ChEMBL document CHEMBL4138082 (Eur J Med Chem, 2017).

The source made the active and inactive calls. The calls are words filed in the database; no cut-off is given here.

Assay [1] relates to HepG2. Put plainly: Induction of apoptosis in human HepG2 cells assessed as cell population with intact mitochondrial membrane potential at 0.0625 uM measured after 48 hrs by JC-1 staining based flow cytometry (reference value: 98.51%). Format: functional. In a few lines:
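HepG-2 cells were exposed 48 h to 0.0625, 0.125 or 0.25 µM or to vehicle, then washed in PBS and stained with JC-1 in the dark. Red aggregate versus green monomer fluorescence was measured by flow cytometry to give the percentages of cells with healthy versus collapsed mitochondrial membrane potential.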

Assay [2] concerns HepG2. Put plainly: Cell cycle arrest in human HepG2 cells assessed as G1 phase accumulation at 0.125 uM after 48 hrs by propidium iodide staining based flow cytometry (reference value: 32.74%). Format: functional. The gist of the method:
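HepG-2 cells were plated and grown 24 h at 37 °C, then treated 48 h at 0, 0.0625, 0.125 or 0.25 µM, with 0.1% DMSO as control. Cells were fixed overnight in 70% ethanol at 4 °C, treated with RNase A and stained with propidium iodide. DNA content was measured by flow cytometry to give cell-cycle phase distribution.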
Background: A flow cytometer gives signals particle by particle.

Assay [3] concerns HepG2. Put plainly: Cell cycle arrest in human HepG2 cells assessed as S phase accumulation at 0.0625 uM after 48 hrs in presence of hemoglobin by propidium iodide staining based flow cytometry (reference value: 36.40%). Format: functional.
Assay [4] deals with HepG2. Put plainly: Induction of apoptosis in human HepG2 cells assessed as necrotic cells at 0.0625 uM after 48 hrs by Annexin V-APC/7-AAD staining based flow cytometry (reference value: 2.40%). The format is functional.
Assay [5] relates to HepG2. Put plainly: Induction of apoptosis in human HepG2 cells assessed as viable cells at 0.125 uM after 48 hrs by Annexin V-APC/7-AAD staining based flow cytometry (reference value: 91.07%). The following applies: HepG2, 48 h, read-out: Activity. Format: functional.
The subject of assay [6] is HepG2. Put plainly: Induction of apoptosis in human HepG2 cells assessed as late apoptotic cells at 0.25 uM after 48 hrs by […] based flow cytometry (reference value: 3.36%). The format is functional.
In assay [7] the test system is HepG2. Put plainly: Induction of apoptosis in human HepG2 cells assessed as viable cells at 0.25 uM after 48 hrs by Annexin V-APC/7-AAD staining based flow cytometry (reference value: 91.07%). The format is functional. To be noted: HepG2, 48 h, read-out: Activity.
Assay [8] relates to HepG2. Put plainly: Induction of apoptosis in human HepG2 cells assessed as late apoptotic cells at 0.0625 uM after 48 hrs in presence of hemoglobin by Annexin V-APC/7-AAD staining based flow cytometry (reference value: 3.36%). The format is functional.
Assay [9] has as its system HepG2. Put plainly: Upregulation of total Cyt c level in human HepG2 cells up to 0.25 uM after 48 hrs by Western blot method. The format is functional, cell-based.

Turning to `C[C@H]1CCC/C=C/[C@@H]2C[C@H](OC(=O)CCCC(=O)OCCOc3no[n+]([O-])c3S(=O)(=O)c3ccccc3)C[C@H]2[C@H](OC(=O)CCCC(=O)OCCOc2no[n+]([O-])c2S(=O)(=O)c2ccccc2)/C=C/C(=O)O1`, the Activity in the assay with HepG2 [1] turned out to be 83.42%; with HepG2 [2], 31.78%; in the assay with HepG2 [3], 24.74%; with HepG2 [4] it was 3%; in the assay with HepG2 [6], 40.21%; in the assay on HepG2 [8], 6.68%. Besides, the viability at 0.125 µM in the assay on HepG2 [5] was 63%. In the assay with HepG2 [7], the viability at 0.25 µM turned out to be 39.3%. Besides, the outcome with HepG2 [9] was Active.
